Here are results for three substances from article PMC7736561 (Angewandte Chemie (International ed. in English), 2020).

For one data set, the system named is Asp-N. In words: Proteolytic degradation by Asp-N endoproteinase, LCMS analysis. In kind it is in vitro ADME. To be noted: SF8(DDDDG)2 vs linear azido-DDDDG, 2 hours. In outline: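 The test compound and the linear pentapeptide comparator were each incubated separately at 10 μM with Asp-N, an endoproteinase that cleaves peptide bonds on the N-terminal side of aspartic acid residues.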

Data set [1] is described as follows: Self-aggregation in water by absorption spectrum. In kind it is physicochemical. To be noted: absorption spectrum in water (Figures S7, S10).
A further data set in a line: Water solubility. The note with it: in water. Type of data set: physicochemical.
A short description of data set [2]: Histology staining of bone sections. The arrangement: species or system mouse. The method in brief: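 Thin sections of mouse tibia were treated with a 5 μM probe solution for 30 minutes and then imaged by fluorescence microscopy. For the demineralized comparison, slices were pre-treated with EDTA before staining. A charge-balanced, net-neutral peptide probe served as the control stain.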

Data set [3] can be described thus: Chemical stability of squaraine fluorophore in PBS. In kind it is physicochemical. To be noted: pH 7.4, followed over 15 hours (Figure S11A).

Consider “(DDDDG)2 (bicyclic or more) [SF8(DDDDG)2]”, for which, in the data set with Asp-N, the “factor by which proteolytic degradation of the peptide sequence was reduced” value turned out to be 3.8. For the same substance, the self-aggregation entry in data set [1] was “no molecular self-aggregation”. In addition, the water solubility entry in the data set “Water solubility” was “high water-solubility”. For the same substance, the “staining of demineralized bone slices” value in data set [2] (bone slices demineralized with pre-treatment of EDTA (Figure S26)) is given as “no staining”. Further, the “staining of bone histology slices” value in data set [2] (thin sections of mouse tibia bone, probe 5 μM, 30 minutes) is listed as “strongly stained the mineral segments”.

With (azido-RRRG)2 [SR(azido-RRRG)2], the self-aggregation result in data set [1] is “unaggregated”. In addition, in the data set “Water solubility”, the water solubility result is recorded as “soluble”. Besides, in data set [3], the “chemical stability, fluorescence profile of solution” value was “almost completely bleached after a few hours”.

In the case of (azido-DDDDG)2 [SR(azido-DDDDG)2], the self-aggregation result in data set [1] was “formation of non-fluorescent H-aggregates”. For the same substance, the water solubility result in the data set “Water solubility” was “low solubility”.
